For data set [1], the target named is T1, Corticotropin-releasing factor receptor 1 (Rattus norvegicus, UniProt P35353).
T1 sequence (P35353 whole entry): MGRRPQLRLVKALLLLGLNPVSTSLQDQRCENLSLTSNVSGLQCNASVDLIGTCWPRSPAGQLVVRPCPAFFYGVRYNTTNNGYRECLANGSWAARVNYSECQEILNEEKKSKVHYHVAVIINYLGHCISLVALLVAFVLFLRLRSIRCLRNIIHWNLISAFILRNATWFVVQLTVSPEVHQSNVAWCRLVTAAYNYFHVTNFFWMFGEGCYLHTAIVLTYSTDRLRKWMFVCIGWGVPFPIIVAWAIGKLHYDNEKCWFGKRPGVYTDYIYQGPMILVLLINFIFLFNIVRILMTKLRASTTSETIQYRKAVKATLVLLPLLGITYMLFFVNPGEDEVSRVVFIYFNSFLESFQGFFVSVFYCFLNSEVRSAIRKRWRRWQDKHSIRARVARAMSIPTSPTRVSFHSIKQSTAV
The data set can be described thus: Displacement of [125I]Tyro-rat/human CRF from CRF1 receptor in rat cortical membrane by gamma counting. It counts as cell membranes. A digest of the protocol: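 Binding to CRF receptors in rat cortical homogenate.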
A general note: Loss of bound radioactivity is the signal in a displacement assay; it reports binding, not function.

A short description of data set [2]: AUC in Beagle dog at 1 mg/kg, po by cassette dosing. Also noted: dose 1 mg/kg, route oral. It counts as ADME, organism-based, Canis lupus familiaris. Particulars: plasma.
The nature of data set [3]: Cmax in Beagle dog at 1 mg/kg, po by cassette dosing. Also noted: dose 1 mg/kg, route oral. Format: ADME, organism-based, Canis lupus familiaris. To be noted: in vivo.
Data set [4] in a line: Half life in Beagle dog at 1 mg/kg, po by cassette dosing. Also noted: dose 1 mg/kg, route oral. Format: ADME, organism-based, Canis lupus familiaris. Particulars: in vivo.
For data set [5], the system named is Rattus norvegicus. The data set can be described thus: Effect on gastrointestinal motility in fasted Sprague-Dawley rat assessed as distance of charcoal moved from stomach to cecum at 3 mg/kg, po (RVb= 42.1+/-1.8 %).
Data set [6] has as its system Rattus norvegicus. As to the kind of experiment: Effect on gastrointestinal motility in fasted Sprague-Dawley rat assessed as distance of charcoal moved from stomach to cecum at 0.3 mg/kg, ip (RVb= 38.4+/-3.8 %). To be noted: route intraperitoneal. Format: functional, Caecum.
The test system of data set [7] is Rattus norvegicus. As to the kind of experiment: Toxicity in rat assessed as total distance traveled at 3 mg/kg, po after 1 hr by spontaneous locomotor test. Format: organism-based. Also noted: dose 3 mg/kg, route oral. To be noted: in vivo. A digest of the protocol: (§1)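 Rat spontaneous locomotor activity test with oral dosing in 0.25% Methocel 1 h before testing, at doses up to 100 mg/kg. Values are mean ± SEM, with N rats per group, compared with the vehicle (zero-dose) group.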

For data set [8], the system named is Rattus norvegicus. As to the kind of experiment: Toxicity in rat assessed as total distance traveled at 10 mg/kg, po after 1 hr by spontaneous locomotor test. It counts as functional. A digest of the protocol:
as §1

The test system of data set [9] is Rattus norvegicus. The data set can be described thus: Toxicity in rat assessed as total distance traveled at 30 mg/kg, po after 1 hr by spontaneous locomotor test. Format: functional. A digest of the protocol:
as §1

The test system of data set [10] is Rattus norvegicus. The data set can be described thus: Toxicity in rat assessed as total distance traveled at 100 mg/kg, po after 1 hr by spontaneous locomotor test. It counts as organism-based. Also noted: dose 100 mg/kg, route oral. To be noted: in vivo. A digest of the protocol: as §1
In data set [11] the test system is Rattus norvegicus. The data set can be described thus: Toxicity in rat assessed as time spent on rotarod at 3 mg/kg, po after 1 hr by rotarod test. It counts as organism-based. Also noted: dose 3 mg/kg, route oral. Particulars: in vivo. A digest of the protocol:
(§2)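 Rats, n = 8 per dose, dosed po in 0.25% Methocel 1 h before testing, at 0, 1.0, 3.0, 10, 30 and 100 mg/kg. Read-out is time on rotorod (s), mean ± SEM, compared with the vehicle (zero-dose) group.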

For data set [12], the system named is Rattus norvegicus. As to the kind of experiment: Toxicity in rat assessed as time spent on rotarod at 10 mg/kg, po after 1 hr by rotarod test. Also on record: dose 10 mg/kg, route oral. Particulars: in vivo. It counts as organism-based. The procedure, abridged: as §2
On the technique in general: Falling from the rotarod earlier than controls is read as motor impairment.

For data set [13], the system named is Rattus norvegicus. As to the kind of experiment: Toxicity in rat assessed as time spent on rotarod at 30 mg/kg, po after 1 hr by rotarod test. It counts as organism-based. Also noted: dose 30 mg/kg, route oral. Particulars: in vivo. The procedure, abridged: as §2

Data on 18 compounds can be found in ChEMBL document CHEMBL1138476 (J Med Chem, 2009).

With `COCCN(CCOC)c1nc(C)nc2c(-c3cnc(N(C)C)cc3C)c(C)nn12`, the IC50 – broadly, the concentration needed to halve the response being measured – in data set [1] was found to be 91.9 nM.

Regarding `CCN(CC)c1nc(C)nc2c(-c3cnc(OC)cc3C)c(C)nn12`, the IC50 in data set [1] was determined as 14.5 nM.

`CCC(CC)Nc1nc(C)nc2c(-c3cnc(OC)cc3C)c(C)nn12` came in with an IC50 in data set [1] of 3 nM.

As to `CCCCN(CCC)c1nc(C)nc2c(-c3ccc(OC)nc3C)c(C)nn12`, the IC50 in [1] came to 2.4 nM.

`CCCN(C)c1nc(C)nc2c(-c3ccc(OC)nc3C)c(C)nn12` yielded an IC50 in data set [1] of 17.6 nM.

In data set [1], `CCCCN(C)c1nc(C)nc2c(-c3ccc(OC)nc3C)c(C)nn12` came in with an IC50 of 8.1 nM.

With `COCCN(CCOC)c1nc(C)nc2c(-c3cnc(OC)cc3C)c(C)nn12`, the IC50 in [1] worked out at 23.8 nM.

In data set [1], `CCCCN(CC)c1nc(C)nc2c(-c3ccc(OC)nc3C)c(C)nn12` gave an IC50 of 4.9 nM.

In turn, `COCCN(CCOC)c1nc(C)nc2c(-c3ccc(OC)nc3C)c(C)nn12` yielded a concentration for half-maximal inhibition (IC50) in data set [1] of 8.5 nM. Besides, in [2], the AUC (commonly concentration integrated over time) is 1.47 µM·h. Further, the Cmax (in general, the highest concentration seen after dosing) in data set [3] was 275 nM. Moreover, the half-life – broadly, the time needed for the level to fall by half in the phase considered – in data set [4] was 10.3 h.

In data set [1], `COCCNc1nc(C)nc2c(-c3c(C)cc(N(C)C)nc3C)c(C)nn12` came in with an IC50 of over 10000 nM.

Take `COCCN(CC1CC1)c1nc(C)nc2c(-c3ccc(OC)nc3C)c(C)nn12`: in [1], the half-maximal inhibitory concentration (IC50) amounted to 3.1 nM. In data set [2], the AUC stood at 1.73 µM·h. In data set [3], this compound had a Cmax of 314 nM. Moreover, the half-life in data set [4] was 11.4 h.

In the case of `CCCN(CC1CC1)c1nc(C)nc2c(-c3ccc(OC)nc3C)c(C)nn12`, the IC50 in data set [1] amounted to 1.6 nM.

Compound `CCC(CC)Nc1nc(C)nc2c(-c3ccc(OC)nc3C)c(C)nn12` came in with an IC50 in [1] of 3.1 nM.

In data set [1], `CCC(CC)Nc1nc(C)nc2c(-c3cnc(N(C)C)cc3C)c(C)nn12` returned an IC50 of 24.8 nM.

As to `CCN(CC)c1nc(C)nc2c(-c3cnc(N(C)C)cc3C)c(C)nn12`, the IC50 in data set [1] stood at 13.8 nM.

Regarding `CN1[C@@H]2CC[C@H]1C[C@@H](OC(=O)C(CO)c1ccccc1)C2` (mixture of isomers) [ATROPINE], the Activity with Rattus norvegicus [5] was 27.5%.

For the compound `C[N+](C)(C)CCOC(N)=O.[Cl-]` [CARBACHOL], the Activity in the data set on Rattus norvegicus [6] was 55.8%.

As to `CNC1=Nc2ccc(Cl)cc2C(c2ccccc2)=[N+]([O-])C1` [CHLORDIAZEPOXIDE], the Activity was 4624 cm with Rattus norvegicus [7], 3981 cm in the data set with Rattus norvegicus [8], 2162 cm with Rattus norvegicus [9] and 1062 cm in the data set on Rattus norvegicus [10]. The results for the Time with Rattus norvegicus [11], with Rattus norvegicus [12] and with Rattus norvegicus [13] were 227 s, 128 s and 114 s, respectively.
